In ChEMBL document CHEMBL1146549, “Five new cassane diterpenes from Myrospermum frutescens with activity against Trypanosoma cruzi” (J Nat Prod, 2003):

Legend:
Trypanosoma cruzi [1] = assay: Antitrypanosomal activity against Trypanosoma cruzi Tulahuen clone C4 trypomastigotes in HFF after 7 days by beta-galactosidase reporter gene assay; assay type: functional, organism-based; settings: 168 h
Method in brief: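 HFF seeded at 1 × 10^3/well in RPMI-1640 without phenol red plus 10% fetal calf serum, overnight. βGal-expressing trypomastigotes added at 1 × 10^3/well, overnight, then serial dilutions (final 50, 10, 2 µg/mL). DMSO ≤0.1% final; vehicle control. Read at 7 days post-infection: CPRG 100 µM, Nonidet P-40 0.1% final, 4-6 h at 37 °C, OD 570 nm. Duplicates, ≥3 experiments, SD.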

Trypanosoma cruzi [2] = assay: Antitrypanosomal activity against Trypanosoma cruzi epimastigotes after 3 days; assay type: functional, organism-based; settings: 72 h
Method in brief: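 Recombinant epimastigotes grown in LIT medium with 10% calf serum at 28 °C, seeded at 1 × 10^5/mL with test compounds. After 3 days, CPRG and Nonidet P-40 added as in the intracellular assay, OD 570 nm. Amphotericin B as positive control. IC50 derived as in the intracellular assay.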

HFF = assay: Cytotoxicity against HFF after 3 days by MTT assay; assay type: cell-based; settings: Homo sapiens, 72 h
Method in brief: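 Primary human foreskin fibroblasts adhered to 96-well plates, exposed to compounds, and viability assessed by MTT reduction after 3 days at 37 °C in CO2. IC50 derived as in the intracellular assay.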

[3] = Ratio of IC50 for HFF to IC50 for Trypanosoma cruzi Tulahuen clone C4 trypomastigotes
[4] = Ratio of IC50 for HFF to IC50 for Trypanosoma cruzi epimastigotes

Row | SMILES | IC50 (Trypanosoma cruzi [1]) [µM] | IC50 (Trypanosoma cruzi [2]) [µM] | IC50 (HFF) [µM] | Ratio IC50 [3] | Ratio IC50 [4]
1 | CC1CS(=O)(=O)CCN1/N=C/c1ccc([N+](=O)[O-])o1 (stereo not given) [NIFURTIMOX] | 11 | – | – | – | –
2 | C[C@@H]1[C@H](O)[C@@H](C)/C=C/C=C/C=C/C=C/C=C/C=C/C=C/[C@H](O[C@@H]2O[C@H](C)[C@@H](O)[C@H](N)[C@@H]2O)C[C@@H]2O[C@](O)(C[C@@H](O)C[C@@H](O)[C@H](O)CC[C@@H](O)C[C@@H](O)CC(=O)O[C@H]1C)C[C@H](O)[C@H]2C(=O)O [AMPHOTERICIN B] | – | 1 | – | – | –
3 | C=C[C@@]1(O)CC[C@H]2[C@@H](C[C@@H](O)[C@H]3[C@](C)(COC(C)=O)CCC[C@]23C)C1=C | 35.8 | 16.5 | 124 | – | –
4 | C=CC1=C(C)[C@@H]2C[C@@H](OC(C)=O)[C@H]3[C@](C)(COC(C)=O)CCC[C@]3(C)[C@H]2CC1 | – | 59 | – | – | –
5 | C=CC1=C(C)[C@@H]2C[C@@H](O)[C@H]3[C@](C)(COC(C)=O)CCC[C@]3(C)[C@H]2CC1 | 25.9 | 11.5 | 118 | – | 10
6 | C=CC1=C(C)[C@@H]2CC[C@H]3[C@@](COC(C)=O)(C(=O)O)CCC[C@]3(C)[C@H]2CC1 | – | 104 | – | – | –

The next lines start with results.

Row | IC50 (Trypanosoma cruzi [1]) [µM] | IC50 (Trypanosoma cruzi [2]) [µM] | SMILES | IC50 (HFF) [µM] | Ratio IC50 [3] | Ratio IC50 [4]
7 | 16.6 | 56 | C=CC1=C(C)[C@@H]2C[C@@H](O)[C@H]3[C@](C)(CO)CCC[C@]3(C)[C@H]2CC1 | 148 | 9 | –
8 | – | 36 | C=CC1=C(C)[C@@H]2CC(=O)[C@H]3[C@](C)(CO)CCC[C@]3(C)[C@H]2CC1 | – | – | –
9 | 17.4 | 48.6 | C=CC1=C(C)[C@@H]2CC[C@H]3[C@](C)(CO)CCC[C@]3(C)[C@H]2CC1 | 149 | 9 | –
